ChEMBL document CHEMBL1130821 (Bioorg Med Chem Lett, 1998)
Starred links: 1 amine or outer side, 2 acyl side, 3 side chain; linkers in the order of their positions; H or OH if unused. Non-standard residues stand in square brackets, D forms with d. Residues, ends and D or L forms follow the SMILES beside them. X1 = O=C([C@@H]1C(Cc2ccccc2)CCN1[*:1])[*:2]; NMeF = CN[C@@H](Cc1ccccc1)C(=O)O

Experiments:
CHO [1] = assay: Compound was evaluated for the blockade of [Pro]SP-induced IPs hydrolysis in CHO cells; assay type: functional, cell-based; settings: Cricetulus griseus, read-out: pA2 (converted)
Procedure, shortened: (§1)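 Intact CHO cells transfected with the human tachykinin NK-1 receptor. Antagonism of agonist-stimulated phosphoinositide (IP) hydrolysis is expressed as pA2, or as pKB where antagonism was uncompetitive.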

Substance-P receptor = Substance-P receptor (Homo sapiens, UniProt P25103); assay: Compound was evaluated for affinity towards human tachykinin NK-1 receptor expressed in CHO cells; assay type: cell-based
Chain of Substance-P receptor (P25103 whole entry): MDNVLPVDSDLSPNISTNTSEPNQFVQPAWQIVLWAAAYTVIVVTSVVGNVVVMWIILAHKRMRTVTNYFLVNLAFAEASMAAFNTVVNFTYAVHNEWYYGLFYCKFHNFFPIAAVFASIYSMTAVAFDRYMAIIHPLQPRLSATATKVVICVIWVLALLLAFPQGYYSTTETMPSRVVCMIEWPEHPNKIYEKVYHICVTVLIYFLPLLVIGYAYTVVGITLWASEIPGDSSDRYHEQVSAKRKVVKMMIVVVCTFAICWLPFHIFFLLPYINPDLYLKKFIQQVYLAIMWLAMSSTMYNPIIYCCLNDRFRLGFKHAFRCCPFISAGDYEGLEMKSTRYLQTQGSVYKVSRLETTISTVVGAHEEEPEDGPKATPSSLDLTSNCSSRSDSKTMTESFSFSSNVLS

CHO [2] = assay: Compound was evaluated for the blockade of [Pro]SP-induced cAMP formation in CHO cells; assay type: functional, cell-based; settings: Cricetulus griseus, read-out: pA2 (converted)
Procedure, shortened: (§2)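 Intact CHO cells transfected with the human NK-1 receptor. Antagonist inhibition of agonist-stimulated cAMP formation is reported as pA2, or as pKB for uncompetitive antagonism.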

CHO [3] = assay: Compound was evaluated for the blockade of NKA-induced (neurokinin A) IPs hydrolysis in CHO cells; assay type: functional, cell-based; settings: Cricetulus griseus, read-out: pA2 (converted); procedure, shortened: as §1
CHO [4] = assay: Compound was evaluated for the inhibition of IPs hydrolysis on intact CHO cells expressing the human tachykinin NK-1 receptor; assay type: functional, cell-based; settings: Cricetulus griseus; procedure, shortened: as §1
CHO [5] = assay: Compound was evaluated for the inhibition of cAMP formation on intact CHO cells expressing the human tachykinin NK-1 receptor; assay type: functional, cell-based; settings: Cricetulus griseus; procedure, shortened: as §2

Row | SMILES | Ki (Substance-P receptor) | Kb (CHO [1]) | Kb (CHO [2]) | Kb (CHO [3]) | EC50 (CHO [4]) | EC50 (CHO [5])
1 | CC(C)C[C@@H](C(=O)N[C@@H](Cc1c[nH]c2ccccc12)C(N)=O)N1CC[C@@]2(CCCN2C(=O)[C@H](Cc2ccc(O)cc2)NC(=O)[C@H](Cc2ccccc2)NC(=O)[C@H](CCCCN)NC(=O)[C@H](CC(N)=O)NC(=O)[C@@H]2CCCN2C(=O)[C@H](CC(=O)O)NC(=O)[C@H](C)NC(=O)[C@@H]2CCC(=O)N2)C1=O | 56 nM | 63.1 nM | 15.8 nM | 12.6 nM | – | –
2 | CSCC[C@H](NC(=O)[C@H](CC(C)C)NC(=O)[C@@H]1CCCN1C(=O)[C@H](Cc1ccccc1)NC(=O)[C@H](Cc1ccccc1)NC(=O)[C@H](CCC(N)=O)NC(=O)[C@H](CCC(N)=O)NC(=O)[C@@H]1CCCN1C(=O)[C@H](CCCCN)NC(=O)[C@@H]1CCCN1C(=O)[C@@H](N)CCCN=C(N)N)C(N)=O | 1.1 nM | – | – | – | 1.2 nM | 10 nM
3 | CSCC[C@H](NC(=O)[C@H](CC(C)C)NC(=O)CNC(=O)[C@@H](NC(=O)[C@H](Cc1ccccc1)NC(=O)[C@H](CO)NC(=O)[C@H](CC(=O)O)NC(=O)[C@@H](NC(=O)[C@H](CCCCN)NC(=O)[C@@H](N)Cc1c[nH]cn1)[C@@H](C)O)C(C)C)C(N)=O [NEUROKININ A] | – | – | – | – | 8 nM | 1240 nM

The next lines start with results.

Row | Ki (Substance-P receptor) | SMILES | Kb (CHO [1]) | Kb (CHO [2]) | Kb (CHO [3]) | EC50 (CHO [4]) | EC50 (CHO [5])
4 | 110 nM | CN(C(=O)[C@@H]1CCCN1C(=O)[C@H](Cc1ccccc1)NC(=O)[C@H](Cc1ccccc1)NC(=O)[C@H](CCC(N)=O)NC(=O)[C@H](CCC(N)=O)NC(=O)[C@@H]1CCCN1C(=O)[C@H](CCCCN)NC(=O)[C@@H]1CCCN1C(=O)[C@@H](N)CCCN=C(N)N)[C@@H](Cc1ccccc1)C(=O)N[C@@H](Cc1c[nH]c2ccccc12)C(N)=O (H-RPKPQQFFP[NMeF]W-NH2) | 347 nM | 115 nM | 398 nM | – | –
5 | 79 nM | NCCCC[C@H](NC(=O)[C@@H]1CCCN1C(=O)[C@@H](N)CCCN=C(N)N)C(=O)N1CCC[C@H]1C(=O)N[C@@H](CCC(N)=O)C(=O)N[C@@H](CCC(N)=O)C(=O)N[C@@H](Cc1ccccc1)C(=O)N[C@@H](Cc1ccccc1)C(=O)N1CCC[C@H]1C(=O)N1CCC(Cc2ccccc2)[C@H]1C(=O)N[C@@H](Cc1c[nH]c2ccccc12)C(N)=O (some centres not stated) (H-RPKPQQFFP[X1]W-NH2) | 25.1 nM | 18.2 nM | 10 nM | – | –
